According to ChEMBL document CHEMBL1142312, “Anti-Plasmodium activity of tetrazolium salts” (Bioorg Med Chem, 2008):
Where “and” joins values, the source holds several entries; their conditions need not be identical. Identical values can stand only once. One block for each compound: values may come before it.

Tests used:
[1] = Inhibition of glutathione reduction of nitrotetrazolium blue chloride
[2] = tested on: Plasmodium falciparum; test: Antimalarial activity against Plasmodium falciparum in LDH reporter assay; assay type: functional, organism-based
Summary of the method: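 P. falciparum line ItG cultured in O+ human erythrocytes in RPMI-1640 with 10% human serum and 50 μM hypoxanthine. Twofold serial dilutions from 10 mg/mL DMSO stock, 2% hematocrit, 2% parasitemia. Incubated 72 h at 37 °C under 95% N2/3% CO2/2% O2. Parasite LDH assay read at 650 nm after 1 h. IC50 by non-linear regression, mean ± SE of four determinations.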

[3] = (§1) Toxicity in CHO cells; assay type: cell-based, Cricetulus griseus; conditions: Chinese hamster (Cricetulus griseus), CHO cells
Summary of the method: (§2)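 CHO cells grown to 50% confluency in RPMI-1640 with 10% fetal calf serum, 25 mM Hepes and gentamicin. Serial dilutions made from a 10 mg/mL DMSO stock; DMSO-only controls. After 48 h, MTT (10 mg/mL in medium) added for 1 h, then DMSO added and absorbance read at 650 nm. IC50 by non-linear regression of dose–response; mean ± SE of four determinations.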

[4] = Ratio of IC50 for CHO cells to IC50 for Plasmodium falciparum; assay type: functional
[5] = tested on: CHO; test: as §1; assay type: cell-based, Cricetulus griseus; conditions: cho
Summary of the method: as §2

SMILES: O=S(=O)(O)c1cc(N=C=S)ccc1/C=C/c1ccc(N=C=S)cc1S(=O)(=O)O
- IC50 [1]: 31 µM

SMILES: CC(=O)Nc1ccc(/C=C/c2ccc(N=C=S)cc2S(=O)(=O)O)c(S(=O)(=O)O)c1
- IC50 [1]: 2.7 µM

SMILES: COc1cc(-c2nn(-c3ccccc3)[n+](-c3ccc(Cl)cc3)n2)ccc1OCc1ccccc1.[Cl-]
- IC50 ([2]; Plasmodium falciparum): 3.8 µM
- IC50 [3]: 32 µM
- Ratio IC50 [4]: 8.4

SMILES: COc1cc(-c2nn(-c3ccccc3)[n+](-c3ccccc3F)n2)ccc1OCc1ccccc1.[Cl-]
- IC50 ([2]; Plasmodium falciparum): 2.2 µM
- IC50 [3]: 2.7 µM
- Ratio IC50 [4]: 1.2

SMILES: [Cl-].c1ccc(-n2nc(-c3cccc4ccccc34)n[n+]2-c2ccccc2)cc1
- IC50 ([2]; Plasmodium falciparum): 0.35 µM
- IC50 [3]: 2.4 µM
- Ratio IC50 [4]: 6.9

SMILES: O=[N+]([O-])c1ccc(-[n+]2nc(-c3ccc(OCc4ccccc4)cc3)nn2-c2ccccc2)cc1.[Cl-]
- IC50 ([2]; Plasmodium falciparum): 9 µM
- IC50 [3]: 4.4 µM
- Ratio IC50 [4]: 0.5

SMILES: COc1ccc(-c2nn(-c3ccccc3)[n+](-c3ccc([N+](=O)[O-])cc3)n2)cc1.[Cl-]
- IC50 ([2]; Plasmodium falciparum): 3.7 µM
- IC50 [3]: 6 µM
- Ratio IC50 [4]: 1.6

SMILES: O=[N+]([O-])c1ccc(-[n+]2nc(-c3ccc(Br)cc3)nn2-c2ccccc2)cc1.[Cl-]
- IC50 ([2]; Plasmodium falciparum): 10 µM
- IC50 [3]: 7 µM
- Ratio IC50 [4]: 0.7

SMILES: COc1cc(-c2nn(-c3ccccc3)[n+](-c3ccc([N+](=O)[O-])cc3)n2)cc(OC)c1OC(C)=O.[Cl-]
- IC50 ([2]; Plasmodium falciparum): 7.3 µM
- IC50 [3]: 19 µM
- Ratio IC50 [4]: 2.6

SMILES: COc1cc(-c2nn(-c3ccccc3)[n+](-c3ccccc3)n2)ccc1OCc1ccccc1.[Cl-]
- IC50 ([2]; Plasmodium falciparum): 0.26 µM
- IC50 [3]: 4.7 µM
- Ratio IC50 [4]: 18.1

SMILES: O=[N+]([O-])c1ccc(-[n+]2nc(-c3ccccc3)nn2-c2ccccc2)cc1.[Cl-]
- IC50 [2]: 9.1 µM and 4.5 µM
- IC50 [3]: 16.2 µM
- IC50 [5]: 12 µM
- Ratio IC50 [4]: 1.8 and 2.7

SMILES: O=[N+]([O-])c1ccc(-n2nc(-c3ccccc3)n[n+]2-c2ccc(I)cc2)cc1.[Cl-] [IODONITROTETRAZOLIUM CHLORIDE]
- IC50 ([2]; Plasmodium falciparum): 81 µM
- IC50 [3]: 49 µM
- Ratio IC50 [4]: 0.6

SMILES: [Cl-].[Cl-].c1ccc(-c2nn(-c3ccccc3)[n+](-c3ccc(-c4ccc(-[n+]5nc(-c6ccccc6)nn5-c5ccccc5)cc4)cc3)n2)cc1 [NEOTETRAZOLIUM CHLORIDE]
- IC50 ([2]; Plasmodium falciparum): 0.35 µM
- IC50 [3]: 11 µM
- Ratio IC50 [4]: 31.4

SMILES: [Cl-].c1ccc(-c2nn(-c3ccccc3)[n+](-c3ccccc3)n2)cc1 [TETRAZOLIUM RED]
- IC50 ([2]; Plasmodium falciparum): 0.3 µM
- IC50 [3]: 71 µM
- Ratio IC50 [4]: 236.7

Further lines, with some results ahead:

- IC50 ([2]; Plasmodium falciparum): 0.81 µM
SMILES: Fc1ccc(-[n+]2nc(-c3ccc(-c4ccccc4)cc3)nn2-c2ccccc2)cc1.[Cl-]
- IC50 [3]: 4.1 µM
- Ratio IC50 [4]: 5.1

- IC50 ([2]; Plasmodium falciparum): 0.93 µM
SMILES: Fc1ccc(-[n+]2nc(-c3ccccc3)nn2-c2ccccc2)cc1.[Cl-]
- IC50 [3]: 39 µM
- Ratio IC50 [4]: 41.9

- IC50 ([2]; Plasmodium falciparum): 0.47 µM
SMILES: Fc1ccc(-[n+]2nc(-c3ccc(OCc4ccccc4)cc3)nn2-c2ccccc2)cc1.[Cl-]
- IC50 [3]: 16 µM
- Ratio IC50 [4]: 34

- IC50 ([2]; Plasmodium falciparum): 0.83 µM
SMILES: Fc1ccc(-[n+]2nc(-c3cccc4ccccc34)nn2-c2ccccc2)cc1.[Cl-]
- IC50 [3]: 32 µM
- Ratio IC50 [4]: 38.6

- IC50 ([2]; Plasmodium falciparum): 0.39 µM
SMILES: Fc1ccccc1-[n+]1nc(-c2ccccc2)nn1-c1ccccc1.[Cl-]
- IC50 [3]: 44 µM
- Ratio IC50 [4]: 112.8

- IC50 ([2]; Plasmodium falciparum): 1.7 µM
SMILES: COc1ccc(-n2nc(-c3ccc(-c4ccccc4)cc3)n[n+]2-c2ccc(F)cc2)cc1.[Cl-]
- IC50 [3]: 19 µM
- Ratio IC50 [4]: 11.2

- IC50 ([2]; Plasmodium falciparum): 2.9 µM
SMILES: [Cl-].c1ccc(-c2ccc(-n3nc(-c4cccc5ccccc45)n[n+]3-c3ccccc3)cc2)cc1
- IC50 [3]: 9 µM
- Ratio IC50 [4]: 3.1

- IC50 ([2]; Plasmodium falciparum): 0.43 µM
SMILES: COc1ccc(-[n+]2nc(-c3ccc(-c4ccccc4)cc3)nn2-c2ccccc2)cc1.[Cl-]
- IC50 [3]: 19 µM
- Ratio IC50 [4]: 44.2

- IC50 ([2]; Plasmodium falciparum): 0.23 µM
SMILES: [Cl-].c1ccc(-c2ccc(-c3nn(-c4ccccc4)[n+](-c4ccccc4)n3)cc2)cc1
- IC50 [3]: 7 µM
- Ratio IC50 [4]: 30.4

- IC50 ([2]; Plasmodium falciparum): 1.14 µM
SMILES: Clc1ccc(-[n+]2nc(-c3ccc(OCc4ccccc4)cc3)nn2-c2ccccc2)cc1.[Cl-]
- IC50 [3]: 4.6 µM
- Ratio IC50 [4]: 4

- IC50 ([2]; Plasmodium falciparum): 0.26 µM
SMILES: Fc1cccc(-[n+]2nc(-c3ccc(-c4ccccc4)cc3)nn2-c2ccccc2)c1.[Cl-]
- IC50 [3]: 4.9 µM
- Ratio IC50 [4]: 18.8

- IC50 ([2]; Plasmodium falciparum): 3.2 µM
SMILES: COc1cc(-c2nn(-c3ccccc3)[n+](-c3cccc(F)c3)n2)ccc1OCc1ccccc1.[Cl-]
- IC50 [3]: 6.5 µM
- Ratio IC50 [4]: 2

- IC50 ([2]; Plasmodium falciparum): 0.103 µM
SMILES: [Cl-].c1ccc(COc2ccc(-c3nn(-c4ccccc4)[n+](-c4ccccc4)n3)cc2)cc1
- IC50 [3]: 4.2 µM
- Ratio IC50 [4]: 40.8

- IC50 ([2]; Plasmodium falciparum): 0.36 µM
SMILES: Fc1ccccc1-[n+]1nc(-c2ccc(-c3ccccc3)cc2)nn1-c1ccccc1.[Cl-]
- IC50 [3]: 8 µM
- Ratio IC50 [4]: 22.2

- IC50 ([2]; Plasmodium falciparum): 0.42 µM
SMILES: Fc1cccc(-[n+]2nc(-c3ccc(OCc4ccccc4)cc3)nn2-c2ccccc2)c1.[Cl-]
- IC50 [3]: 4.3 µM
- Ratio IC50 [4]: 10.2

- IC50 ([2]; Plasmodium falciparum): 2.2 µM
SMILES: Fc1cccc(-[n+]2nc(-c3ccccc3)nn2-c2ccccc2)c1.[Cl-]
- IC50 [3]: 36 µM
- Ratio IC50 [4]: 16.4

- IC50 ([2]; Plasmodium falciparum): 0.14 µM
SMILES: Fc1ccccc1-[n+]1nc(-c2ccc(OCc3ccccc3)cc2)nn1-c1ccccc1.[Cl-]
- IC50 [3]: 8 µM
- Ratio IC50 [4]: 57.1

- IC50 ([2]; Plasmodium falciparum): 0.41 µM
SMILES: Clc1ccc(-[n+]2nc(-c3ccc(-c4ccccc4)cc3)nn2-c2ccccc2)cc1.[Cl-]
- IC50 [3]: 16 µM
- Ratio IC50 [4]: 39

- IC50 ([2]; Plasmodium falciparum): 0.63 µM
SMILES: Clc1ccc(-[n+]2nc(-c3ccccc3)nn2-c2ccccc2)cc1.[Cl-]
- IC50 [3]: 39 µM
- Ratio IC50 [4]: 61.9

- IC50 ([2]; Plasmodium falciparum): 0.4 µM
SMILES: COc1ccc(-n2nc(-c3ccc(-c4ccccc4)cc3)n[n+]2-c2ccc(Cl)cc2)cc1.[Cl-]
- IC50 [3]: 12 µM
- Ratio IC50 [4]: 30

- IC50 ([2]; Plasmodium falciparum): 0.15 µM
SMILES: [Cl-].c1ccc(-c2nn(-c3ccccc3)[n+](-c3cccc4ccccc34)n2)cc1 [TETRAZOLIUM VIOLET]
- IC50 [3]: 15 µM
- Ratio IC50 [4]: 100
